In ChEMBL document CHEMBL4130535, “Aquilanols A and B, Macrocyclic Humulene-Type Sesquiterpenoids from the Agarwood of Aquilaria malaccensis” (2017):

How the values were obtained:
Staphylococcus aureus = test: Antibacterial activity against Staphylococcus aureus ATCC 25923 after 24 hrs; type: functional; conditions: ATCC 25923, 24 h
Method in brief: (§1)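 MIC determination, following a previously reported method, against the listed Gram-positive and Gram-negative ATCC strains.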

Enterococcus faecalis = test: Antibacterial activity against Enterococcus faecalis ATCC 19433 after 24 hrs; type: functional; conditions: ATCC 19433, 24 h; method in brief: as §1
Enterococcus faecium = test: Antibacterial activity against Enterococcus faecium ATCC 19434 after 24 hrs; type: functional; conditions: ATCC 19434, 24 h; method in brief: as §1
Salmonella typhimurium = test: Antibacterial activity against Salmonella enterica ATCC 14028 after 24 hrs; type: functional, Salmonella enterica subsp. enterica serovar Typhimurium; conditions: ATCC 14028, 24 h; method in brief: as §1
Klebsiella pneumoniae = test: Antibacterial activity against Klebsiella pneumoniae ATCC 10031 after 24 hrs; type: functional; conditions: ATCC 10031, 24 h; method in brief: as §1
Escherichia coli = test: Antibacterial activity against Escherichia coli ATCC 25922 after 24 hrs; type: functional; conditions: ATCC 25922, 24 h; method in brief: as §1
Aspergillus fumigatus = test: Antifungal activity against Aspergillus fumigatus HIC 6094 after 48 to 72 hrs; type: functional
Method in brief: (§2)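 MIC determination, following a previously reported method, against the listed fungal strains, with amphotericin B as the positive control.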

Trichophyton rubrum = test: Antifungal activity against Trichophyton rubrum NBRC 9185 after 48 to 72 hrs; type: functional; method in brief: as §2
[1] = system: Trichophyton mentagrophytes; test: Antifungal activity against Trichophyton mentagrophytes IFM 40996 after 48 to 72 hrs; type: functional; method in brief: as §2
Candida albicans = test: Antifungal activity against Candida albicans ATCC 10231 after 48 to 72 hrs; type: functional; method in brief: as §2

Measured: MIC

C=C1[C@@H](O)[C@]23CC[C@H](C)[C@@H]2C[C@@]1(O)C(=O)C=C3C
430 to 580 µM: Staphylococcus aureus | Enterococcus faecalis | Enterococcus faecium | Salmonella typhimurium | Klebsiella pneumoniae | Escherichia coli | Aspergillus fumigatus | Trichophyton rubrum | [1] | Candida albicans

COC(=O)[C@@]1(C)[C@]2(C)CC(=O)[C@@]1(O)CC1=C2C(=O)C[C@@H]1C
430 to 580 µM: Staphylococcus aureus | Enterococcus faecalis | Enterococcus faecium | Salmonella typhimurium | Klebsiella pneumoniae | Escherichia coli | Aspergillus fumigatus | Trichophyton rubrum | [1] | Candida albicans

C[C@H]1CC=C2[C@H]1C[C@]1(O)C(=O)C[C@@]2(C)[C@]1(C)C=O
430 to 580 µM: Staphylococcus aureus | Enterococcus faecalis | Enterococcus faecium | Salmonella typhimurium | Klebsiella pneumoniae | Escherichia coli | Aspergillus fumigatus | Trichophyton rubrum | [1] | Candida albicans

CC1(C)C/C=C2/CCC(O)C(C)(CC3OC31)OC2 (racemic)
430 to 580 µM: Staphylococcus aureus | Enterococcus faecalis | Enterococcus faecium | Salmonella typhimurium | Klebsiella pneumoniae | Escherichia coli | Aspergillus fumigatus | Trichophyton rubrum | [1] | Candida albicans

C=C1C2C[C@H]3[C@@H](C)CC[C@@]3(C(C)=CC2=O)[C@@H]1O
430 to 580 µM: Staphylococcus aureus | Enterococcus faecalis | Enterococcus faecium | Salmonella typhimurium | Klebsiella pneumoniae | Escherichia coli | Aspergillus fumigatus | Trichophyton rubrum | [1] | Candida albicans

CC1(C)/C=C/C[C@@]2(C)OC/C(=C\C1)CC[C@@H]2O
430 to 580 µM: Staphylococcus aureus | Enterococcus faecalis | Enterococcus faecium | Salmonella typhimurium | Klebsiella pneumoniae | Escherichia coli | Aspergillus fumigatus | Trichophyton rubrum | [1] | Candida albicans

COC(=O)[C@H]1C[C@]23CC[C@H](C)[C@@H]2C[C@@]1(O)C(=O)C=C3C
430 to 580 µM: Staphylococcus aureus | Enterococcus faecalis | Enterococcus faecium | Salmonella typhimurium | Klebsiella pneumoniae | Escherichia coli | Aspergillus fumigatus | Trichophyton rubrum | [1] | Candida albicans

C[C@H]1CC=C2[C@H]1C[C@]1(O)C(=O)C[C@@]2(C)[C@]1(C)CO
430 to 580 µM: Staphylococcus aureus | Enterococcus faecalis | Enterococcus faecium | Salmonella typhimurium | Klebsiella pneumoniae | Escherichia coli | Aspergillus fumigatus | Trichophyton rubrum | [1] | Candida albicans

C/C1=C/CC/C(CO)=C/CC(C)(C)/C=C/C1
430 to 580 µM: Staphylococcus aureus | Enterococcus faecalis | Enterococcus faecium | Salmonella typhimurium | Klebsiella pneumoniae | Escherichia coli | Aspergillus fumigatus | Trichophyton rubrum | [1] | Candida albicans
